The record followed here is the RNAGym collection of RNA variant scans (doi:10.1126/science.aae0568).

B1: tRNA (parent)
chain: GUUCCGUUGGCGUAAUGGUAACGCGUCUCCCUCCUAAGGAGAAGACUGCGGGUUCGAGUCCCGUACGGAACG

Fewer inactive variants are shown than the library holds.

In this data set the parent is B1. The data set can be described thus: yeast fitness relative to wild type (ratio to wild type); higher = fitter; tRNA-Arg(CCU), competitive growth, 37 C, YPD. The essentials:
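Changes in genotype frequencies gave Darwinian fitness relative to wild type. Frequencies were read by 100-nucleotide paired-end sequencing of gene amplicons before and after pooled Saccharomyces cerevisiae strains, carrying tRNA-Arg(CCU) gene variants at the native locus, were competed in YPD at 37°C for 24 hours in six replicates. A genotype was kept only with ≥ 100 starting reads, and estimates < 0.5 were set to 0.5.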
For C4U A14G C34G, the yeast fitness is not above 0.5.
C4U A20U U53C C61U: the yeast fitness is 0.627.
The result for C4U C22G A57U G63C reads not above 0.5; that for C4G C5G C29G, not above 0.5.
As for C4G U7G A36C, the yeast fitness is not above 0.5.
Regarding C4G G12U A14C C49U C66U, the yeast fitness is not above 0.5.
With C4U C5G G41A U59C, the yeast fitness is not above 0.5.
With C4G C33A the figure was 0.653; with C4G U32C A70U, 0.742.
As for C4G U19G A43U, the yeast fitness was not above 0.5.
With C4G C30G G38A A42U, the yeast fitness is not above 0.5.
With C4G A42G A45U C66U the figure was 0.659; with C4G C30G, 0.713.
With C4G U26A U47G U54C, the yeast fitness is not above 0.5.
Consider C4U A14C C22U C34U, for which the yeast fitness was not above 0.5.
On to C4G C11A C31U A40C, for which the yeast fitness is not above 0.5.
Turning to C4G G23C C55U A70U, the yeast fitness was not above 0.5.
With C4U A36G G39A the figure was 0.679; with C4G A43C C62A, not above 0.5.
Regarding C4U A37U A70U, the yeast fitness came out at 0.676.
The result for C4G U8G U35C U53G reads not above 0.5.
With C4G G38A, the yeast fitness worked out at 0.692.
C4G G38C: the yeast fitness was determined as 0.763.
With C4U A43G the figure was 1.
With C4G A37U the figure was 0.681.
With C4U A36C U59A the figure was not above 0.5.
As for C4U C11G G51A U59A C62G, the yeast fitness is not above 0.5.
The result for C4G C31A C33G G51C C60G reads not above 0.5; that for C4G U7A C22U, not above 0.5.
As to C4G G18A C66U, the yeast fitness was 0.524.
For C4G C11G C55U, the yeast fitness is not above 0.5.
Regarding C4G G17A A40G, the yeast fitness was not above 0.5.
With C4G C49U U59C the figure was 0.576; with C4U A15U C30A A40G C66U A70G, not above 0.5.
The result for C4G U19C C24U reads 0.619; that for C4U C5G C66U, 0.564; that for C4G A37U C60U, not above 0.5.
With C4G C5G U8C G23C C29U A45U C60U C62U A70C the figure was not above 0.5; with C4G C29A C34U A36U G50A, 0.568.
As for C4G U7C C22U C27A U59G, the yeast fitness is not above 0.5.
With C4U C5G C29G C31G A37C C66A the figure was 0.66; with C4G C5U U8A G12A G48A, not above 0.5; with C4U A15U U28C A57G C61G, not above 0.5.
In the case of C4U A20G A45U C49U C61U C62G A69C, the yeast fitness was not above 0.5.
With C4G A45G G68C the figure was 0.567.
With C4U A14G A21G C49U the figure was 0.677.
The result for C4U C22G G48A C60G reads not above 0.5; that for C4G C61A C62U A65U A69C, not above 0.5; that for C4G C30G G50U, not above 0.5.
As to C4U A15C C34A G63C, the yeast fitness was not above 0.5.
The result for C4U A15G C33A U59C C60U reads not above 0.5.
On to C4U A37G G39C C61U, for which the yeast fitness was not above 0.5.
With C4G U26A C27U A43G C55U C66U the figure was not above 0.5; with C4G U7G G9A A20G C22A G41A, not above 0.5.
The result for C4U A42C A45G C66A A69U reads not above 0.5; that for C4G C24G G41C, not above 0.5.
C4G C24A C46U A70G: the yeast fitness was not above 0.5.
Turning to C4G G17C A20U A37C, the yeast fitness came to 0.717.
With C4G G41A A43C the figure was not above 0.5; with C4G U13A, 0.874; with C4G C27G C46G U54C, 0.64.
Regarding C4U A20G C55U A65G, the yeast fitness is not above 0.5.
As for C4G U8C, the yeast fitness was found to be 0.89.
On to C4G A21U U54G, for which the yeast fitness was 0.607.
The result for C4G C11G C31G G48A C55A C62A reads not above 0.5; that for C4G G12A G38C C66U, not above 0.5.
As to C4G C22U C27U, the yeast fitness was found to be 0.657.
With C4U A37G the figure was 0.875; with C4G C29U A36C A40U C55G, not above 0.5.
The result for C4G U16C C31U A42G reads not above 0.5; that for C4U A14U G50C G51C G56A, not above 0.5.
In the case of C4G C46U, the yeast fitness amounted to 0.861.
As to C4G C46A, the yeast fitness came to 0.915.
With C4U C5A C66U, the yeast fitness was determined as 0.61.
With C4G U7C C27A C66A A70U the figure was not above 0.5.
Consider C4G G18C G68A, for which the yeast fitness was not above 0.5.
The result for C4U reads 0.989; that for C4G C22U C30A C34U G38C, not above 0.5; that for C4G C5A, 0.765.
The result for C4G G9C C34A A36G A40C reads not above 0.5; that for C4U A21G C31G C34G, 0.596; that for C4G C34U C49A U54C A69U, not above 0.5.
The result for C4G A36U C46G C62A A69C reads not above 0.5; that for C4U C5A A36C A42G G52A, 0.578.
On to C4U C22A A40C C55G A57C A69U, for which the yeast fitness is not above 0.5.
With C4G C5A U19A C24G C29G C66U the figure was not above 0.5; with C4U A42G G58A, 0.717; with C4U A42U, 0.944.
C4G C11G U19C G23C U28G C61G: the yeast fitness is not above 0.5.
The result for C4G C5G C31A U35C C46A G67A reads not above 0.5; that for C4G C27U G58C, 0.71; that for C4G C30A C34U A37G, not above 0.5.
Consider C4U A42C A43C C49U A70C, for which the yeast fitness was not above 0.5.
Take C4G G6C A43U G48A C66G: the yeast fitness is 0.512.
C4G G17A G63A C66U: the yeast fitness was not above 0.5.
With C4U C22U C55G the figure was not above 0.5; with C4G C5A U16A G17A G50A, not above 0.5.
In the case of C4G G50C, the yeast fitness turned out to be 0.679.
Regarding C4G C29G G58A, the yeast fitness worked out at 0.53.
Consider C4U A21G A70U, for which the yeast fitness amounted to 0.78.
Take C4G G68U: the yeast fitness amounted to 0.865.
As for C4G G68C, the yeast fitness amounted to 0.971.
With C4G G38A G67A the figure was not above 0.5.
For the variant C4G U35G A42C C66U, the yeast fitness was not above 0.5.
The result for C4U C11G U16C C34A C60U A69G reads not above 0.5; that for C4G G56A, 0.927; that for C4G G18A A21G G25A G51C, not above 0.5.
The result for C4G U13A G18A G52A C55G reads not above 0.5; that for C4G C24G G25A U35A G51C, not above 0.5.
With C4G C11A G17A A20G C27U A43U C49G the figure was not above 0.5; with C4U C5G C11U C29U U32A C33U G67U A70G, not above 0.5.
C4G C11A U32G A36G: the yeast fitness is not above 0.5.
The result for C4G A43U G44C reads 0.531; that for C4G A45G A57U C66U, 0.512; that for C4G G17A A45C, not above 0.5.
Regarding C4G G17A G58C C60U A69U, the yeast fitness was not above 0.5.
The result for C4G G17A C22A G38A C49U U53C reads not above 0.5; that for C4G U8G C24A C31G G50A, 0.594.
The result for C4U C11G C22G C62U reads not above 0.5; that for C4G C31U G48C, 0.647.
The result for C4G C33U C55A reads not above 0.5; that for C4G G52C, 0.655.
C4G G41U C61A C66U: the yeast fitness is not above 0.5.
With C4U A45C the figure was 0.939; with C4U A45G, 0.856.
Regarding C4G U16C A36U, the yeast fitness was not above 0.5.
As for C4G G17A C29U C62U, the yeast fitness is not above 0.5.
C4G C31A A42C: the yeast fitness is not above 0.5.
With C4G U8C C22G A42C the figure was not above 0.5; with C4G C5U C30U G39A, not above 0.5; with C4U C11G C29A U54A A57U, not above 0.5.
C4U C11A G12A U28C G44C: the yeast fitness is not above 0.5.
With C4G U28G the figure was 0.696.
For the variant C4G G23C C61G, the yeast fitness is not above 0.5.
The result for C4U A40G reads 0.997; that for C4U A37U A43U, not above 0.5; that for C4G G41A, 0.768.
As to C4G U16A G63A, the yeast fitness was 0.534.
As to C4G U8C U59G, the yeast fitness was not above 0.5.
With C4U C5G A37C the figure was not above 0.5; with C4G U7G C55G, not above 0.5.
The result for C4G G56A C66G reads not above 0.5; that for C4G C22A C27U G63C, 0.735; that for C4G A42C G50A, not above 0.5.
With C4G G25C the figure was 0.982; with C4G A40U A69U, 0.72.
On to C4G C34G U59A, for which the yeast fitness is not above 0.5.
On to C4G C29A C33G A45C, for which the yeast fitness is 0.588.
With C4G G9A C27U C46G G48A C62G G68C the figure was not above 0.5.
Regarding C4G G17A C55U A70G, the yeast fitness is not above 0.5.
As for C4G U7C C27A A70U, the yeast fitness is not above 0.5.
Take C4G A45G U54A: the yeast fitness was not above 0.5.
On to C4U A20G C29G U32A C62A, for which the yeast fitness was not above 0.5.
The result for C4G U7G C29A A65C reads not above 0.5.
With C4U A20U C22G the figure was 0.54.
As for C4G C22G U64A A65U, the yeast fitness is not above 0.5.
With C4G U26A C27U A43G C55U C62U the figure was 0.589; with C4G G58C C66U, 0.73.
With C4G A20U G56C the figure was not above 0.5.
With C4U A15U C30A A40G C66U the figure was 0.6.
For the variant C4G A57C, the yeast fitness worked out at 0.57.
For C4U A40U G58C, the yeast fitness was found to be 0.734.
Turning to C4U A37C G41C, the yeast fitness came out at 0.577.
For C4G C11U C33A U59C, the yeast fitness came out at 0.707.
Consider C4G C30A A42U C55U C66A, for which the yeast fitness was not above 0.5.
With C4U C5G C29G C31G A37C the figure was 0.627; with C4U A45U G68C, 0.7.
